# In ChEMBL document CHEMBL1150125, “Antiplasmodial activity of alkaloids from various strychnos species” (J Nat Prod, 2002):
# Legend:
# [1] = test system: Plasmodium falciparum; assay: Antiplasmodial activity against chloroquine-resistant Plasmodium falciparum FCB1-R/Colombia by [3H]hypoxanthine uptake; assay type: functional, organism-based
# Outline: (§1)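 Asexual erythrocytic stages kept in continuous culture (Trager and Jensen method). Each sample run as eight 4-fold dilutions, final 20 to 0.0012 µg/mL, in duplicate. IC50 and IC90 derived; number of independent experiments per value given separately.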
# [2] = test system: Plasmodium falciparum; assay: Antiplasmodial activity against chloroquine-sensitive Plasmodium falciparum FCA 20/ Ghana by [3H]hypoxanthine uptake; assay type: functional, organism-based; outline: as §1
# [3] = test system: Plasmodium falciparum; assay: Antiplasmodial activity against chloroquine-resistant Plasmodium falciparum W2/Indochina by [3H]hypoxanthine uptake; assay type: functional, organism-based; outline: as §1
# [4] = test system: HCT-116; assay: Cytotoxicity against human HCT116 cells after 72 hrs by WST1 assay; assay type: cell-based; conditions: HCT-116, 72 h
# Outline: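 HCT-116 colon cancer cells were seeded at 5000 per well in medium containing the test drugs, with matched DMSO controls. After 72 h, WST-1 was added for 30 min at 37 °C. Absorbance was read against a cell-free medium plus WST-1 blank and expressed as percent of control. Two independent experiments were run, each in triplicate, and means ± SEM were calculated.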
# [5] = Selectivity index, ratio of IC50 for human HCT116 cells to IC50 for chloroquine-resistant Plasmodium falciparum W2/Indochina; assay type: toxicity, cell-based, HCT-116; conditions: HCT116 cells versus Plasmodium falciparum W2/Indochina, read-out: Ratio IC50
# Outline: (§2)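 Selectivity index = IC50 in HCT-116 cells / IC50 in P. falciparum. Cell IC50: 5000 HCT-116 cells per well with drug, DMSO controls, 72 h incubation, then WST-1 for 30 min at 37 °C. Absorbance read against a cell-free blank and expressed as percent of control. Two independent experiments, each in triplicate, means ± SEM.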
# [6] = Selectivity index, ratio of IC50 for human HCT116 cells to IC50 for chloroquine-sensitive Plasmodium falciparum FCA 20/ Ghana; assay type: toxicity, cell-based, HCT-116; conditions: HCT116 cells versus Plasmodium falciparum FCA 20/Ghana, read-out: Ratio IC50; outline: as §2
# [7] = Plasmodium falciparum, FCB1-R/Colombia
# [8] = Plasmodium falciparum, FCA 20/ Ghana
# [9] = Plasmodium falciparum, W2/Indochina
Structure (SMILES),"IC50 [1, 7] [µM]","IC90 [1, 7] [µM]","IC50 [2, 8] [µM]","IC90 [2, 8] [µM]","IC50 [3, 9] [µM]","IC90 [3, 9] [µM]",IC50 [1] [µM],IC90 [1] [µM],IC50 [2] [µM],IC90 [2] [µM],IC50 [3] [µM],IC90 [3] [µM],IC50 [4] [µM],selectivity ratio [5],selectivity ratio [6]
C/C=C1/CN2CC[C@@]34c5ccccc5N5C([C@H]6[C@@H]7N(C(C)=O)c8ccccc8[C@@]78CCN7C/C(=C/C)[C@@H]6C[C@H]78)OC=C([C@H]1C[C@H]23)[C@H]54 (stereo not given in full),2.12,7.13,4.58,18.7,3.31,18.5,–,–,–,–,–,–,–,–,–
C[C@@H]1OC[C@H]2[C@@H]3C[C@H]4N(CC[C@]45c4ccccc4N[C@H]25)/C(=C/C2=CN4CC[C@]56c7ccccc7N[C@H]5[C@H](CO)[C@H]2C[C@H]46)[C@@H]31,5.27,12.7,9.77,17.7,> 20,–,–,–,–,–,–,–,–,–,–
c1ccc2c(c1)C[C@H]1C3Nc4ccccc4C3CCN1C2 (stereo not given in full),12.9,47.4,11.3,42.2,18.3,89.5,–,–,–,–,–,–,–,–,–
C/C=C1\CN2CC[C@]34c5ccccc5N5[C@@H]6O[C@H]([C@H]([C@H]53)[C@H]1C[C@H]24)N1c2ccccc2[C@]23CCN4C/C(=C/C)[C@H](C[C@H]42)[C@H]6[C@H]13 (stereo in doubt; 53) [MATOPENSINE],–,–,–,–,–,–,4.67,24.8,13.2,73.3,8.66,86.7,–,–,–
CC1C2=CN3CCc4c([nH]c5ccc(O)cc45)C3CC2CC2NCCC3c4ccccc4N1C23 (stereo in doubt; 64) [JANUSSINE A],15.9,28.3,9.55,30.9,–,27.6,–,–,–,–,12.7,–,–,–,–
CC1C2=CN3CCc4c([nH]c5ccc(O)cc45)C3CC2CC2NCCC3c4ccccc4N1C23 (stereo in doubt; 65) [JANUSSINE A],–,–,–,–,–,–,17,33.1,12.6,34.9,4.75,27.8,–,–,–
C=CC1CN2CC[C@@]34c5cc(C(C)C6=CN7CC[C@]89c%10ccccc%10N[C@H]8[C@@H](CO)[C@H]6C[C@H]79)ccc5N[C@@H]3[C@@H](CO)[C@@H]1C[C@@H]24 (stereo in doubt; 67) [PANGANENSINE X],–,–,10.4,–,–,78.7,13.5,43.7,–,68.2,17.4,–,–,–,–
C=CC1CN2CC[C@@]34c5cc(C(C)C6=CN7CC[C@]89c%10ccccc%10N[C@H]8[C@@H](CO)[C@H]6C[C@H]79)ccc5N[C@@H]3[C@@H](CO)[C@@H]1C[C@@H]24 (stereo in doubt; 68) [PANGANENSINE X],12.9,26.1,–,34.8,17,–,–,–,14.9,–,–,85.8,–,–,–
CN1CCC2c3ccccc3N3C2[C@@H]1C[C@@H](C1=CCOC1=O)C[C@@H]3O (stereo not given in full) [AKAGERINE LACTONE],27.5,55.2,17,60.7,25.9,53.3,–,–,–,–,–,–,–,–,–
C[C@@H]1CC[C@H]2[C@@H](C)C(=O)O[C@@H]3O[C@@]4(C)CC[C@@H]1[C@]32OO4 [ARTEMISININ],0.005,0.013,–,–,0.002,0.017,–,–,–,–,–,–,–,–,–
CCN(CC)CCCC(C)Nc1ccnc2cc(Cl)ccc12 (stereo not given) [CHLOROQUINE],–,0.084,–,0.071,–,1.75,–,–,–,–,–,–,33.7,–,–
C/C=C1\CN2CCC3c4ccccc4NC3[C@@H]2C[C@@H]1CC1=NCCc2c1[nH]c1ccccc21 (stereo not given in full) [DIHYDROUSAMBARENSINE],–,–,0.857,2.49,0.032,4.68,–,–,–,–,–,–,12,375,14
C=C1c2[nH]c3ccccc3c2CCN2C[C@@H](CC)CC[C@H]12 [EPINGOUNIENSINE],16.3,49.7,7.8,26.9,15.8,52.8,–,–,–,–,–,–,–,–,–
C/C=C1/CN2[C@@H](C3=C[C@@H]4[C@@H]5N(C3=O)c3ccccc3[C@@]53CCN5C/C(=C/C)[C@@H]4C[C@H]53)C[C@@]34c5ccccc5N5C(=O)CC=C([C@H]1C[C@H]23)[C@H]54 [ISOSUNGUCINE],–,–,1.32,7.06,0.265,1.72,–,–,–,–,–,–,–,–,–
C/C=C1/CN2CCc3c([nH]c4ccccc34)[C@@H]2C[C@@H]1C1=CN2c3ccccc3[C@]34CCN5C/C(=C/C)[C@H](C[C@H]53)[C@@H]([C@@H]1O)[C@H]24 [LONGICAUDATINE F],11.7,33.4,7.7,26.7,9.58,28.1,–,–,–,–,–,–,–,–,–
C=C1c2[nH]c3ccccc3c2CCN2C[C@H](CC)CC[C@H]12 [NGOUNIENSINE],17.8,62.8,26.8,71,20.2,70.1,–,–,–,–,–,–,–,–,–
C=C[C@H]1CN2CC[C@H]1C[C@H]2[C@H](O)c1ccnc2ccc(OC)cc12 [QUININE],0.2,2.74,0.269,1.91,0.413,1.72,–,–,–,–,–,–,–,–,–
C/C=C1/CN2CCc3c([nH]c4ccccc34)[C@@H]2C[C@@H]1C1CCC([C@H]2C[C@H]3c4[nH]c5ccccc5c4CCN3C/C2=C/C)C1 (stereo not given in full) [STRYCHNOFURANINE],10.8,33.5,4.11,15,2.8,16,–,–,–,–,–,–,–,–,–
C/C=C1/CN2CC[C@]34c5ccccc5N5C(=O)C([C@H]6C[C@]78c9ccccc9N9C(=O)C=C[C@@H]([C@H]97)[C@H]7C[C@@H]8N6C/C7=C/C)=C[C@H]([C@H]53)[C@H]1C[C@H]24 [SUNGUCINE],–,–,7.82,26.3,10.1,33.2,–,–,–,–,–,–,6.2,0.611,0.79
C/C=C1/CN2CCc3c([nH]c4ccccc34)[C@@H]2C[C@@H]1C1=CN2c3ccccc3[C@]34CCN5C/C(=C/CO)[C@H](C[C@H]53)[C@@H]([C@@H]1O)[C@H]24 [TETRADEHYDROLONGICAUDATINE Y],–,–,1.24,7.97,0.958,12.1,–,–,–,–,–,–,–,–,–
C/C=C1/CN2CCc3c([nH]c4ccccc34)[C@@H]2C[C@@H]1Cc1nccc2c1[nH]c1ccccc12 [USAMBARENSINE],–,–,–,4.41,0.594,4.83,–,–,–,–,–,–,–,–,–
C=C[C@H]1CN2CCc3c([nH]c4ccccc34)[C@@H]2C[C@@H]1C[C@H]1c2[nH]c3ccccc3c2CCN1C [USAMBARINE],–,–,2.5,9.21,2.36,7.29,–,–,–,–,–,–,–,–,–
